The values below come from ChEMBL document CHEMBL1154236, “Monoterpenes from Paeonia albiflora and their inhibitory activity on nitric oxide production by lipopolysaccharide-activated microglia” (J Nat Prod, 2009).

Some results are limits rather than exact numbers.

Series [1] relates to N9. Description: Antiinflammatory activity against mouse N9 cells assessed as LPS-induced nitric oxide production at 1 uM after 48 hrs by Griess reaction relative to control. Particulars: N9, 48 h. On the technique in general: Griess reagent forms a coloured azo dye with nitrite.
The subject of series [2] is N9. Description: Antiinflammatory activity against mouse N9 cells assessed as LPS-induced nitric oxide production at 3 uM after 48 hrs by Griess reaction relative to control. As to conditions: N9, 48 h.
The test system of series [3] is N9. Description: Antiinflammatory activity against mouse N9 cells assessed as LPS-induced nitric oxide production at 10 uM after 48 hrs by Griess reaction relative to control. Particulars: N9, 48 h.
For series [4], the system named is N9. Description: Antiinflammatory activity against mouse N9 cells assessed as LPS-induced nitric oxide production at 30 uM after 48 hrs by Griess reaction relative to control. Particulars: N9, 48 h.
The subject of series [5] is N9. Description: Antiinflammatory activity against mouse N9 cells assessed as inhibition of LPS-induced nitric oxide production after 48 hrs by Griess reaction relative to control. As to conditions: N9, 48 h.
The test system of series [6] is N9. Description: Cytotoxicity against LPS-stimulated mouse N9 cells at 1 to 30 uM after 48 hrs by MTT assay. It is filed as cell-based. As to conditions: n9, 48 h. Summed up: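 N9 microglia seeded at 5 × 10^4 cells/well and exposed to compounds with LPS (1 µg/mL) for 48 h. MTT 0.25 mg/mL then added for 3 h at 37 °C. Formazan dissolved in DMSO and absorbance read at 490 nm.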
In general terms: Formazan colour is commonly taken as a measure of viable cells.

One may read the IC50 as the concentration needed to halve the response being measured. Take `COc1cc(COC[C@H]2O[C@@H](O[C@@]34C[C@H]5[C@@]3(COC(=O)c3ccccc3)[C@H]3O[C@]5(O)C[C@]4(C)O3)[C@H](O)[C@@H](O)[C@@H]2O)ccc1O`: the NO production (% of LPS control) at 1 µM in series [1] was 107%. Moreover, the NO production (% of LPS control) at 3 µM in series [2] came out at 106%. Besides, the NO production (% of LPS control) at 10 µM in series [3] was found to be 99.8%. Moreover, the NO production (% of LPS control) at 30 µM in series [4] amounted to 90.1%. Besides, the IC50 in series [5] is greater than 100 µM.
As to `CO[C@H]1O[C@@]2(C)CC(=O)[C@H]3C[C@]2(O)[C@]13COC(=O)c1ccccc1` [PAEONIDANGENIN], the NO production (% of LPS control) at 1 µM in series [1] was 89.9%. Besides, in series [2], the NO production (% of LPS control) at 3 µM is 91.5%. Besides, in series [3], the NO production (% of LPS control) at 10 µM turned out to be 85%. The NO production (% of LPS control) at 30 µM in series [4] amounted to 66.2%. Moreover, in series [5], the IC50 was greater than 100 µM.
In the case of `CO[C@H]1O[C@@]2(C)CC(=O)[C@H]3C[C@]2(O[C@@H]2O[C@H](CO[C@H]4O[C@@]5(C)CC(=O)[C@H]6C[C@]5(O[C@@H]5O[C@H](CO)[C@@H](O)[C@H](O)[C@H]5O)[C@]46COC(=O)c4ccccc4)[C@@H](O)[C@H](O)[C@H]2O)[C@]13COC(=O)c1ccccc1` [PAEONIDANIN D], the Activity result in series [6] is “Toxic”. The NO production (% of LPS control) at 1 µM in series [1] was 112%. The NO production (% of LPS control) at 3 µM in series [2] stood at 96.6%. In addition, the NO production (% of LPS control) at 10 µM in series [3] stood at 83.5%. Besides, the NO production (% of LPS control) at 30 µM in series [4] came to 77.1%.
For the compound `C[C@@H]1CC(=O)[C@H]2C[C@]1(O)[C@]2(C)COC(=O)c1cc(O)c(O)c(O)c1` [PAEONIFLORONE], in series [1], the NO production (% of LPS control) at 1 µM worked out at 91.3%. The NO production (% of LPS control) at 3 µM in series [2] is 83.8%. For the same compound, the NO production (% of LPS control) at 10 µM in series [3] was 67.5%. The NO production (% of LPS control) at 30 µM in series [4] is 64.1%. For the same compound, the IC50 in series [5] was 61.8 µM.
The corresponding values for `COc1cc(/C=C/C(=O)CC(=O)/C=C/c2ccc(O)c(OC)c2)ccc1O` [CURCUMIN] are 86.6%, 75.6%, 56.1%, 35.2% and 13.5 µM.
For `CO[C@H]1O[C@@]2(C)CC(=O)[C@H]3C[C@]2(O[C@@H]2O[C@H](COC(=O)c4cc(O)c(O)c(O)c4)[C@@H](O)[C@H](O)[C@H]2O)[C@]13COC(=O)c1ccccc1` [PAEONIDANIN B], in that order: 63%, 64.1%, 52.2%, 43.5% and 13.9 µM.
For `CO[C@]12C[C@]3(C)O[C@H](O1)[C@]1(CO)[C@@H]2C[C@]13O[C@@H]1O[C@H](CO)[C@@H](O)[C@H](O)[C@H]1O`, in series [1], the NO production (% of LPS control) at 1 µM was determined as 101%. In addition, the NO production (% of LPS control) at 3 µM in series [2] stood at 104%. For the same compound, the NO production (% of LPS control) at 10 µM in series [3] amounted to 97.4%. The NO production (% of LPS control) at 30 µM in series [4] worked out at 78.9%. For the same compound, in series [5], the 50% inhibitory concentration (IC50) was greater than 100 µM.
For `CO[C@]12C[C@]3(C)O[C@H](O1)[C@]1(COC(=O)c4ccccc4)[C@@H]2C[C@]13O[C@@H]1O[C@H](CO)[C@@H](O)[C@H](O)[C@H]1O`, in that order: 111%, 109%, 107%, 90.4% and greater than 100 µM.
Consider `C[C@]12CC(=O)[C@H]3C[C@]1(O[C@@H]1O[C@H](CO)[C@@H](O)[C@H](O)[C@H]1O)[C@]3(COC(=O)c1ccccc1)[C@@H](OC[C@H]1O[C@@H](O[C@@]34C[C@H]5[C@@]3(COC(=O)c3ccccc3)[C@H]3O[C@]5(O)C[C@]4(C)O3)[C@H](O)[C@@H](O)[C@@H]1O)O2` [PAEONIDANIN E], for which, in series [1], the NO production (% of LPS control) at 1 µM is 102%. Besides, in series [2], the NO production (% of LPS control) at 3 µM is 102%. Also, the NO production (% of LPS control) at 10 µM in series [3] worked out at 88.8%. For the same compound, in series [4], the NO production (% of LPS control) at 30 µM turned out to be 69.2%. Moreover, the IC50 in series [5] was 64.7 µM.
Consider `C[C@@]12C[C@@]3(O)O[C@@H](O1)[C@]1(COC(=O)c4ccccc4)[C@H]3C[C@@]12O[C@@H]1O[C@H](CO)[C@@H](O)[C@H](O)[C@H]1O` [PAEONIFLORIN], for which the NO production (% of LPS control) at 1 µM in series [1] turned out to be 100%. In addition, the NO production (% of LPS control) at 3 µM in series [2] was 87.8%. The NO production (% of LPS control) at 10 µM in series [3] was determined as 79.5%. In addition, the NO production (% of LPS control) at 30 µM in series [4] was 66.7%. Also, in series [5], the IC50 came out at 27.8 µM.
The corresponding values for `CO[C@]12C[C@]3(C)O[C@H](O1)[C@]1(COC(=O)c4ccccc4)[C@@H]2C[C@]13O[C@@H]1O[C@H](COC(=O)c2ccccc2)[C@@H](O)[C@H](O)[C@H]1O` are 91.9%, 95.5%, 70.4%, 34.9% and 22.6 µM.
For `CO[C@@H]1C[C@]2(C)OC(=O)[C@]3(COC(=O)c4ccccc4)[C@@H]1C[C@@]23O[C@@H]1O[C@H](CO)[C@@H](O)[C@H](O)[C@H]1O`, in that order: 91.5%, 91.6%, 95.5%, 102% and greater than 100 µM.
For `COc1cc(C(=O)OC[C@H]2O[C@@H](O[C@@]34C[C@H]5[C@@]3(CO)[C@H]3O[C@]5(O)C[C@]4(C)O3)[C@H](O)[C@@H](O)[C@@H]2O)ccc1O` [MUDANPIOSIDE E], in that order: 86.2%, 83.9%, 80.9%, 67.4% and greater than 100 µM.
Take `CO[C@]12C[C@]3(C)O[C@H](O1)[C@]1(COC(=O)c4ccccc4)[C@@H]2C[C@]13O[C@@H]1O[C@H](COC(=O)c2cc(O)c(O)c(O)c2)[C@@H](O)[C@H](O)[C@H]1O`: the NO production (% of LPS control) at 1 µM in series [1] was determined as 80.8%. The NO production (% of LPS control) at 3 µM in series [2] was found to be 113%. Also, in series [3], the NO production (% of LPS control) at 10 µM is 108%. The NO production (% of LPS control) at 30 µM in series [4] came to 102%. Moreover, in series [5], the IC50 was greater than 100 µM.
As to `C[C@]12C[C@@H](O)[C@H]3C[C@]1(O[C@@H]1O[C@H](COC(=O)c4ccccc4)[C@@H](O)[C@H](O)[C@H]1O)[C@]3(COC(=O)c1ccccc1)C(=O)O2` [PAEONIVAYIN], in series [1], the NO production (% of LPS control) at 1 µM was determined as 86.7%. Besides, in series [2], the NO production (% of LPS control) at 3 µM stood at 88.3%. In addition, the NO production (% of LPS control) at 10 µM in series [3] worked out at 82%. Further, in series [4], the NO production (% of LPS control) at 30 µM stood at 82.6%. In addition, the IC50 in series [5] was greater than 100 µM.
The corresponding values for `CO[C@H]1O[C@@]2(C)CC(=O)[C@H]3C[C@]2(O[C@@H]2O[C@H](COC(=O)c4ccccc4)[C@@H](O)[C@H](O)[C@H]2O)[C@]13COC(=O)c1ccc(O)cc1` [PAEONIDANIN C] are 106%, 111%, 94.3%, 80.3% and greater than 100 µM.
`C[C@@]12C[C@@]3(O)O[C@@H](O1)[C@]1(COC(=O)c4ccc(O)cc4)[C@@H]3C[C@]12O[C@@H]1O[C@H](COC(=O)c2ccccc2)[C@@H](O)[C@H](O)[C@H]1O` [MUDANPIOSIDE C]: in series [1], the NO production (% of LPS control) at 1 µM was determined as 71.8%. For the same compound, the NO production (% of LPS control) at 3 µM in series [2] was 66.7%. The NO production (% of LPS control) at 10 µM in series [3] came to 57.5%. The NO production (% of LPS control) at 30 µM in series [4] turned out to be 38.5%. For the same compound, the IC50 in series [5] was determined as 12.8 µM.
The corresponding values for `C[C@@]12C[C@@]3(O)O[C@@H](O1)[C@]1(COC(=O)c4ccc(O)cc4)[C@@H]3C[C@]12O[C@@H]1O[C@H](CO)[C@@H](O)[C@H](O)[C@H]1O` [OXYPAEONIFLORIN] are 71.7%, 83%, 76.6%, 76.6% and greater than 100 µM.
On to `CC12CC3OC4O[C@H](CO)[C@@H](O)[C@H](O)[C@H]4OC34CC1C4(COC(=O)c1ccccc1)C(=O)O2` (stereo not given in full) [LACTIFLORIN], for which the NO production (% of LPS control) at 1 µM in series [1] was determined as 89.4%. The NO production (% of LPS control) at 3 µM in series [2] came to 91.5%. Besides, the NO production (% of LPS control) at 10 µM in series [3] is 86.7%. Further, the NO production (% of LPS control) at 30 µM in series [4] worked out at 81.2%. The IC50 in series [5] is greater than 100 µM.
The corresponding values for `CO[C@H]1O[C@@]2(C)CC(=O)[C@H]3C[C@]2(O[C@@H]2O[C@H](COC(=O)c4ccccc4)[C@@H](O)[C@H](O)[C@H]2O)[C@]13COC(=O)c1ccccc1` [PAEONIDANIN A] are 86.6%, 74.9%, 59.1%, 57.2% and 36.2 µM.
For `C[C@@]12C[C@@]3(O)O[C@@H](O1)[C@]1(COC(=O)c4ccccc4)[C@@H]3C[C@]12O[C@@H]1O[C@H](CO[C@H]2O[C@H](CO)[C@@H](O)[C@H](O)[C@H]2O)[C@@H](O)[C@H](O)[C@H]1O`, in that order: 90.1%, 91.5%, 85.1%, 70.5% and greater than 100 µM.
